Measured values gathered from unrelated publications.
Each line is one published result; the experiments were not run side by side.
FES: Tyrosine-protein kinase Fes/Fps (FES, Homo sapiens, UniProt P07332)
RORC: Nuclear receptor ROR-gamma (RORC, Homo sapiens, UniProt P51449)
CDC7: Cell division cycle 7-related protein kinase (CDC7, Homo sapiens, UniProt O00311)
Maoa: Amine oxidase [flavin-containing] A (Maoa, Rattus norvegicus, UniProt P21396)
SLC22A8: Organic anion transporter 3 (SLC22A8, Homo sapiens, UniProt Q8TCC7)
SIRT2: NAD-dependent protein deacetylase sirtuin-2 (SIRT2, Homo sapiens, UniProt Q8IXJ6)
AMY2: Pancreatic alpha-amylase (AMY2, Sus scrofa, UniProt P00690)
Genome polyprotein protease: Genome polyprotein, protease (Hepatitis C virus genotype 1b, UniProt Q9WMX2)

O=C(O)CNC(=O)C(=O)O — IC50 (Lysine-specific demethylase 4D (KDM4D, Homo sapiens, UniProt Q6B0I6); enzyme activity, inhibitor, AlphaScreen): 34000 nM
COc1ccc2c(Oc3ccc4c(C(=O)Nc5ccccc5N)cccc4c3)ccnc2c1 — IC50 (FES; enzyme activity, inhibitor): > 500 nM
O=S(=O)(c1cccc(C(F)(F)F)c1)N1CCc2ccc(OCc3c(F)cccc3Cl)cc21 — IC50 (RORC; ligand displacement, radioligand): 120 nM
CC(C)[C@H](N)c1nc2cc(-c3ccnc(F)c3)sc2c(=O)[nH]1 — IC50 (CDC7; enzyme activity, inhibitor): 71.7 nM
COc1c(Cl)cccc1COc1ccc2c(c1)N(S(=O)(=O)c1cccc(C(F)(F)F)c1)CC2 — IC50 (RORC; ligand displacement, radioligand): 440 nM
Cc1cc(Nc2cc(CN3CCOCC3)c3nc(C)c(Cc4ccc(Cl)cc4F)n3n2)n[nH]1 — IC50 (Fibroblast growth factor receptor 3 (FGFR3, Homo sapiens, UniProt P22607); enzyme activity, inhibitor, TR-FRET): 106 nM
O=S(=O)(c1cccc(C(F)(F)F)c1)N1CCc2ccc(OCc3ccccc3OC(F)(F)F)cc21 — IC50 (RORC; ligand displacement, radioligand): 290 nM
COc1ccc2cc(C=NN=C3CS(=O)(=O)N(C)c4ccccc43)c(Cl)nc2c1 — IC50 (Maoa; enzyme activity, inhibitor, fluorescence): 3430 nM
Cc1cccc(Nc2ccccc2C(=O)O)c1C — IC50 (SLC22A8; transporter uptake, inhibitor): 1750 nM
CCNC(=O)[C@H](CCCNC(=N)CF)NC(=O)c1ccccc1 — IC50 (Protein-arginine deiminase type-3 (PADI3, Homo sapiens, UniProt Q9ULW8); enzyme activity, inhibitor): 157000 nM
CNC(=O)c1cc2c(Oc3ccc(NC(=O)C4(C(=O)Nc5ccc(F)cc5)CC4)cc3)ccnc2cc1OC — IC50 (Ephrin type-A receptor 5 (EPHA5, Homo sapiens, UniProt P54756); enzyme activity, inhibitor, radiometric): 29 nM
CCCCCCCCCCCCNC(=S)NCCCC[C@H](NC(=O)OCc1ccccc1)C(=O)N[C@@H](Cc1c[nH]c2ccccc12)C(=O)N[C@@H](CCCNC(=N)N)C(N)=O — IC50 (SIRT2; enzyme activity, inhibitor): 150 nM
O=c1oc(Cl)c(Cl)c2ccccc12 — IC50 (Chymotrypsinogen A (Bos taurus, UniProt P00766); enzyme activity, inhibitor, fluorescence): 2800 nM
CCCN1CCN(c2ccc(-c3cncc(Cl)c3N3CCC4(CCNC4=O)CC3)cc2)CC1 — IC50 (Cyclin-dependent kinase 19, with cyclin C (CDK19, Homo sapiens, UniProt Q9BWU1); ligand displacement): 7 nM
CC(=NN=C1CS(=O)(=O)N(C)c2ccccc21)c1sccc1Cl — IC50 (Maoa; enzyme activity, inhibitor, fluorescence): 1040 nM
O=S(=O)(c1cncc(C(F)(F)F)c1)N1CCc2ccc(OCc3c(F)cccc3Cl)cc21 — IC50 (RORC; ligand displacement, radioligand): 290 nM
CCCCCCCCCCCCCC(=S)NCCCC[C@H](NC(=O)OCc1ccccc1)C(=O)N[C@@H](Cc1c[nH]c2ccccc12)C(=O)NC(C)C — IC50 (SIRT2; enzyme activity, inhibitor): 1200 nM
O=S(=O)(c1ccccc1)N1CCc2ccc(OCc3c(F)cccc3Cl)cc21 — IC50 (RORC; ligand displacement, radioligand): 800 nM
C=CC(=O)Nc1cc(Nc2nccc(Nc3cc(Cl)c(F)cc3C(C)(C)O)n2)c(OC)cc1N1CC[C@@H](N(C)C)C1 — IC50 (FES; enzyme activity, inhibitor; with preincubation): 1760 nM
CC(C)[C@H](N)c1nc2cc(-c3ccncc3F)sc2c(=O)[nH]1 — IC50 (CDC7; enzyme activity, inhibitor): 1.84 nM
Cc1cnc(-c2ccc(-c3ccc(NC(=O)Nc4c(F)cc(F)cc4F)cc3F)c3c2C(=O)NC3)[nH]1 — IC50 (Serine/threonine-protein kinase 24 (STK24, Homo sapiens, UniProt Q9Y6E0); enzyme activity, inhibitor): 41.5 nM
O=C(NO)c1ccc(CN(c2cnccn2)c2cnccn2)cc1 — IC50 (SIRT2; enzyme activity, inhibitor, fluorescence): > 10000 nM
Cc1cccc(S(=O)(=O)N2CCc3ccc(OCc4c(F)cccc4Cl)cc32)c1 — IC50 (RORC; ligand displacement, radioligand): 230 nM
C=C(NC(=O)[C@H](CCCCNC(=S)NCCCCCCCCCCCC)NS(C)(=O)=O)C(=O)N[C@@H](CCCNC(=N)N)C(N)=O — IC50 (SIRT2; enzyme activity, inhibitor): 30 nM
COC(=O)c1cc2ccc(O)cc2oc1=O — IC50 (DNA polymerase I, thermostable (polA, Thermus aquaticus, UniProt P19821); enzyme activity, inhibitor): 129000 nM
CC(C)C[C@H](NC(=O)[C@H](Cc1ccccc1)NC(=O)[C@@H](N)Cc1ccc(O)cc1)C(=O)N[C@@H](Cc1ccccc1)C(=O)N[C@@H](CCCNC(=N)N)C(=O)N1CCC[C@H]1C(=O)N[C@@H](CCCNC(=N)N)C(=O)N[C@@H](CC(N)=O)C(N)=O — IC50 (Neuromedin-U receptor 1 (Mus musculus, UniProt O55040); ligand displacement, radioligand; cell membranes): 0.38 nM
CC(C)(C)C(O)/C=C/c1ccc2c(c1)OCO2 (stereo not drawn) — IC50 (SLC22A8; transporter uptake, inhibitor): 27600 nM
COc1cccnc1COc1ccc2c(c1)N(S(=O)(=O)c1cccc(C(F)(F)F)c1)CC2 — IC50 (RORC; ligand displacement, radioligand): 85 nM
O=C1Nc2ccc([N+](=O)[O-])cc2/C1=N/NS(=O)(=O)c1cc(Cl)cc(Cl)c1O — IC50 (AMY2; enzyme activity, inhibitor): 1300 nM
OC[C@@H]1[C@@H](O)[C@H](O)[C@@H](O)[C@@H]2O[C@H]12 — IC50 (Beta-glucosidase (GBA2, Homo sapiens, UniProt Q9HCG7); enzyme activity, inhibitor; pH 7, lysate): 7480 nM
CN1CCN(c2ccnc(C(=O)N3CCC[C@H](C(=O)Nc4cccc(-c5ccc6c(c5)C(=O)NC6)c4)C3)c2)CC1 — IC50 (Histone lysine demethylase PHF8, PHD (PHF8, Homo sapiens, UniProt Q9UPP1); cell-free assay, inhibitor, TR-FRET): > 100000 nM
O=S(=O)(c1cccc(C(F)(F)F)c1)N1CCc2ccc(OCc3c(Cl)ccnc3Cl)cc21 — IC50 (RORC; ligand displacement, radioligand): 78 nM
O=C1OC[C@H]2OC(O)[C@H](O)[C@@H](O)[C@@H]2OC(=O)c2cc(O)c(O)c(O)c2-c2c(O)c(O)c3oc(=O)c4c(c(O)c(O)c5oc(=O)c2c3c54)-c2c1cc(O)c(O)c2O (mixture of isomers) — IC50 (Genome polyprotein protease; enzyme activity, inhibitor, fluorescence): < 100 nM
O=C1Nc2ccc(Cl)cc2/C1=N/NS(=O)(=O)c1ccc(Cl)cc1 — IC50 (AMY2; enzyme activity, inhibitor): 3100 nM
CCCCCCCCCCCCNC(=S)NCCCC[C@H](NC(=O)OCc1ccccc1)C(=O)N[C@@H](CCCCN)C(=O)N[C@@H](CCCNC(=N)N)C(N)=O — IC50 (SIRT2; enzyme activity, inhibitor): 90 nM
Cc1ccc(S(=O)(=O)Nc2ccccc2C(=O)Nc2nc(-c3cc(Cl)ccc3Cl)cs2)cc1 — IC50 (Genome polyprotein protease; enzyme activity, inhibitor, FRET): 1200 nM
